Experimental data from ChEMBL document CHEMBL2331168, “Anticonvulsant evaluation of aminoalkanol derivatives of 2- and 4-methylxanthone” (Bioorg Med Chem, 2013).
Active and inactive are the calls of the source.

Columns and labels:
Mus musculus [1] = experiment: Neurotoxicity in albino mouse assessed as minimal motor impairment at 30 mg/kg, ip after 4 hrs by rotorod test; format: toxicity, organism-based; parameters: dose 30 mg/kg, route intraperitoneal; settings: in vivo
Procedure, shortened: (§1)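 Male albino mice (Carworth Farms No. 1) were dosed ip with suspensions in 0.5% methylcellulose and put on a 1 in. knurled rod rotating at 6 rpm at set times after dosing. Neurotoxicity meant failure to stay on the rod for at least 1 min in each of three trials. Scored as impaired/tested.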

[2] = Neurotoxicity in ip dosed albino mouse assessed as minimal motor impairment after 1 hr by rotorod test; format: toxicity, organism-based; settings: in vivo
Procedure, shortened: (§2)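 TD50, with 95% confidence intervals, was the ip dose causing neurotoxicity in 50% of male albino mice. Deficit was judged on the rotorod: a 1 in. knurled rod at 6 rpm, where failure to hold on for 1 min in each of three trials counted as deficit. Read at the stated time after dosing.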

Mus musculus [3] = experiment: Anticonvulsant activity in albino mouse assessed as protection against maximal electroshock-induced seizures at 100 mg/kg, ip after 4 hrs; format: functional, organism-based; parameters: dose 100 mg/kg
Procedure, shortened: (§3)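 Male albino mice (Carworth Farms No. 1) were given the compound ip as a suspension in 0.5% methylcellulose at 3–300 mg/kg. MES testing was at 0.5 and 4 h, sometimes also at 0.25 and 1 h. Current was 60 Hz, 50 mA, 0.2 s via corneal electrodes, with saline eye drops. Protection meant no hindlimb tonic extension, scored as protected/tested.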

Mus musculus [4] = experiment: Anticonvulsant activity in albino mouse assessed as protection against maximal electroshock-induced seizures at 300 mg/kg, ip after 0.5 hrs; format: functional, organism-based; parameters: dose 300 mg/kg; procedure, shortened: as §3
Mus musculus [5] = experiment: Protective index, ratio TD50 for albino mouse to ED50 for albino mouse by subcutaneous pentetrazole-induced seizure test after 0.5 hrs; format: functional
Mus musculus [6] = experiment: Anticonvulsant activity in albino mouse assessed as protection against subcutaneous pentetrazole-induced seizures at 300 mg/kg, ip after 0.5 hrs; format: functional, organism-based; parameters: dose 300 mg/kg
Procedure, shortened: (§4)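 Male albino mice (Carworth Farms No. 1) received compound ip in 0.5% methylcellulose, then pentetrazole 85 mg/kg sc in 0.9% NaCl at 0.5 or 4 h. Mice were watched for at least 30 min. Protection meant no threshold seizure, defined as a single clonic spasm lasting at least 5 s. Scored as protected/tested.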

Mus musculus [7] = experiment: Anticonvulsant activity in albino mouse assessed as protection against subcutaneous pentetrazole-induced seizures at 30 mg/kg, ip after 0.5 hrs; format: functional, organism-based; parameters: dose 30 mg/kg; procedure, shortened: as §4
Mus musculus [8] = experiment: Anticonvulsant activity in albino mouse assessed as protection against subcutaneous pentetrazole-induced seizures at 100 mg/kg, ip after 4 hrs; format: functional, organism-based; parameters: dose 100 mg/kg; procedure, shortened: as §4
Rattus norvegicus [9] = experiment: Neurotoxicity in Sprague-Dawley rat assessed as minimal motor impairment at 30 mg/kg, po after 2 hrs by rotorod test; settings: in vivo
Rattus norvegicus [10] = experiment: Neurotoxicity in Sprague-Dawley rat assessed as minimal motor impairment at 30 mg/kg, po after 0.5 hrs by rotorod test; settings: in vivo
Mus musculus [11] = experiment: Anticonvulsant activity in albino mouse assessed as protection against subcutaneous pentetrazole-induced seizures at 100 mg/kg, ip after 0.5 hrs; format: functional, organism-based; parameters: dose 100 mg/kg; procedure, shortened: as §4
Mus musculus [12] = experiment: Anticonvulsant activity in albino mouse assessed as protection against maximal electroshock-induced seizures at 100 mg/kg, ip after 0.5 hrs; format: functional, organism-based; parameters: dose 100 mg/kg; procedure, shortened: as §3
Mus musculus [13] = experiment: Neurotoxicity in albino mouse assessed as minimal motor impairment at 100 mg/kg, ip after 0.5 hrs by rotorod test; format: toxicity, organism-based; parameters: dose 100 mg/kg, route intraperitoneal; settings: in vivo; procedure, shortened: as §1
Mus musculus [14] = experiment: Anticonvulsant activity in albino mouse assessed as protection against maximal electroshock-induced seizures at 30 mg/kg, ip after 0.5 hrs; format: functional, organism-based; parameters: dose 30 mg/kg; procedure, shortened: as §3
Rattus norvegicus [15] = experiment: Neurotoxicity in Sprague-Dawley rat assessed as minimal motor impairment at 30 mg/kg, po after 4 hrs by rotorod test; settings: in vivo
Mus musculus [16] = experiment: Anticonvulsant activity in albino mouse assessed as protection against maximal electroshock-induced seizures at 30 mg/kg, ip after 4 hrs; format: functional, organism-based; parameters: dose 30 mg/kg; procedure, shortened: as §3
Mus musculus [17] = experiment: Anticonvulsant activity in albino mouse assessed as protection against maximal electroshock-induced seizures at 300 mg/kg, ip after 4 hrs; format: functional, organism-based; parameters: dose 300 mg/kg; procedure, shortened: as §3
Mus musculus [18] = experiment: Anticonvulsant activity in albino mouse assessed as protection against subcutaneous pentetrazole-induced seizures at 300 mg/kg, ip after 4 hrs; format: functional, organism-based; parameters: dose 300 mg/kg; procedure, shortened: as §4
Rattus norvegicus [19] = experiment: Anticonvulsant activity in Sprague-Dawley rat assessed as protection against maximal electroshock-induced seizures at 30 mg/kg, po after 1 hr; format: functional, organism-based; parameters: dose 30 mg/kg
Procedure, shortened: (§5)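 Male Sprague-Dawley rats dosed orally at 30 mg/kg and tested at 0.25, 0.5, 1, 2 and 4 h. Seizures were induced by 60 Hz alternating current at 150 mA for 0.2 s through corneal electrodes, after a drop of 0.9% NaCl in each eye. Protection meant abolition of hindlimb tonic extension. Reported as protected/tested, usually 4 rats per time point.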

Mus musculus [20] = experiment: Neurotoxicity in albino mouse assessed as minimal motor impairment at 100 mg/kg, ip after 4 hrs by rotorod test; format: toxicity, organism-based; parameters: dose 100 mg/kg, route intraperitoneal; settings: in vivo; procedure, shortened: as §1
Rattus norvegicus [21] = experiment: Neurotoxicity in Sprague-Dawley rat assessed as minimal motor impairment at 30 mg/kg, po after 1 hr by rotorod test; settings: in vivo
Rattus norvegicus [22] = experiment: Neurotoxicity in Sprague-Dawley rat assessed as minimal motor impairment at 30 mg/kg, po after 0.25 hrs by rotorod test; settings: in vivo
Mus musculus [23] = experiment: Anticonvulsant activity in ip dosed albino mouse assessed as protection against subcutaneous pentetrazole-induced seizures after 0.5 hrs; format: functional
Mus musculus [24] = species: Mus musculus; experiment: Protective index, ratio TD50 for albino mouse to ED50 for albino mouse by maximal electroshock-induced seizure test after 0.5 hrs; format: functional
Procedure, shortened: (§6)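 Protective index was calculated as mouse ip TD50 (rotorod) divided by mouse ip MES ED50, both obtained by quantitative dose-response testing at the stated post-dose time.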

Mus musculus [25] = experiment: Anticonvulsant activity in albino mouse assessed as protection against subcutaneous pentetrazole-induced seizures at 30 mg/kg, ip after 4 hrs; format: functional, organism-based; parameters: dose 30 mg/kg; procedure, shortened: as §4
Mus musculus [26] = experiment: Anticonvulsant activity in ip dosed albino mouse assessed as protection against maximal electroshock-induced seizures after 0.5 hrs; format: functional
Procedure, shortened: (§7)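 ED50, with 95% confidence intervals, was the ip dose protecting 50% of mice in the MES test. It was measured at the stated post-dose time in male albino mice given suspensions in 0.5% methylcellulose. MES used 60 Hz, 50 mA, 0.2 s corneal stimulation, and the endpoint was abolition of hindlimb tonic extension.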

Mus musculus [27] = experiment: Neurotoxicity in albino mouse assessed as minimal motor impairment at 30 mg/kg, ip after 0.5 hrs by rotorod test; format: toxicity, organism-based; parameters: dose 30 mg/kg, route intraperitoneal; settings: in vivo; procedure, shortened: as §1
Rattus norvegicus [28] = experiment: Anticonvulsant activity in Sprague-Dawley rat assessed as protection against maximal electroshock-induced seizures at 30 mg/kg, po after 0.5 hrs; format: functional, organism-based; parameters: dose 30 mg/kg; procedure, shortened: as §5
Mus musculus [29] = experiment: Neurotoxicity in albino mouse assessed as minimal motor impairment at 300 mg/kg, ip after 4 hrs by rotorod test; format: toxicity, organism-based; parameters: dose 300 mg/kg, route intraperitoneal; settings: in vivo; procedure, shortened: as §1
Rattus norvegicus [30] = experiment: Anticonvulsant activity in Sprague-Dawley rat assessed as protection against maximal electroshock-induced seizures at 30 mg/kg, po after 2 hrs; format: functional, organism-based; parameters: dose 30 mg/kg; procedure, shortened: as §5
Mus musculus [31] = experiment: Neurotoxicity in albino mouse assessed as minimal motor impairment at 300 mg/kg, ip after 0.5 hrs by rotorod test; format: toxicity, organism-based; parameters: dose 300 mg/kg, route intraperitoneal; settings: in vivo; procedure, shortened: as §1
Rattus norvegicus [32] = experiment: Anticonvulsant activity in Sprague-Dawley rat assessed as protection against maximal electroshock-induced seizures at 30 mg/kg, po after 0.25 hrs; format: functional, organism-based; parameters: dose 30 mg/kg; procedure, shortened: as §5
Rattus norvegicus [33] = experiment: Anticonvulsant activity in Sprague-Dawley rat assessed as protection against maximal electroshock-induced seizures at 30 mg/kg, po after 4 hrs; format: functional, organism-based; parameters: dose 30 mg/kg; procedure, shortened: as §5
[34] = Neurotoxicity in ip dosed albino mouse assessed as minimal motor impairment after 2 hrs by rotorod test; format: toxicity, organism-based; settings: in vivo; procedure, shortened: as §2
Mus musculus [35] = experiment: Anticonvulsant activity in ip dosed albino mouse assessed as protection against maximal electroshock-induced seizures after 1 hr; format: functional; procedure, shortened: as §7
Mus musculus [36] = species: Mus musculus; experiment: Protective index, ratio TD50 for albino mouse to ED50 for albino mouse by maximal electroshock-induced seizure test after 1 hr; format: functional; procedure, shortened: as §6
Mus musculus [37] = experiment: Anticonvulsant activity in ip dosed albino mouse assessed as protection against subcutaneous pentetrazole-induced seizures after 2 hrs; format: functional
Mus musculus [38] = experiment: Protective index, ratio TD50 for albino mouse to ED50 for albino mouse by subcutaneous pentetrazole-induced seizure test after 2 hrs; format: functional

SMILES | Activity (Mus musculus [1]) | Activity (Mus musculus [3]) | Activity (Mus musculus [4]) | Activity (Mus musculus [6]) | Activity (Mus musculus [7]) | Activity (Mus musculus [8]) | Activity (Rattus norvegicus [9]) | Activity (Rattus norvegicus [10]) | Activity (Mus musculus [11]) | Activity (Mus musculus [12]) | Activity (Mus musculus [13]) | Activity (Mus musculus [14]) | Activity (Rattus norvegicus [15]) | Activity (Mus musculus [16]) | Activity (Rattus norvegicus [19]) | Activity (Mus musculus [20]) | Activity (Rattus norvegicus [21]) | Activity (Rattus norvegicus [22]) | Activity (Mus musculus [25]) | Activity (Mus musculus [27]) | also measured
CCC(CO)NCc1ccc2oc3cc(OC)ccc3c(=O)c2c1 (racemic) | Non-toxic | inactive | Active | inactive | inactive | inactive | Non-toxic | Non-toxic | inactive | Active | Non-toxic | inactive | Non-toxic | inactive | inactive | Non-toxic | Non-toxic | Non-toxic | inactive | Non-toxic | TD50 at 1 h [2]: 213 mg/kg; Ratio TD50/ED50 (Mus musculus [5]): <0.43; Activity (Mus musculus [17]): Active; Activity (Mus musculus [18]): inactive; ED50 (Mus musculus [23]): > 500 mg/kg; Ratio TD50/ED50 (Mus musculus [24]): 2.66; ED50 (Mus musculus [26]): 80 mg/kg
CCC(CO)NCc1cccc2c(=O)c3ccc(OC)cc3oc12 (racemic) | Non-toxic | inactive | Active | – | inactive | inactive | Non-toxic | Non-toxic | inactive | Active | Toxic | inactive | Non-toxic | inactive | inactive | Non-toxic | Non-toxic | Non-toxic | inactive | Non-toxic | Activity (Rattus norvegicus [28]): inactive; Activity (Mus musculus [29]): Toxic; Activity (Rattus norvegicus [30]): inactive; Activity (Mus musculus [31]): Toxic; Activity (Rattus norvegicus [32]): inactive; Activity (Rattus norvegicus [33]): inactive
C[C@@H](CO)NCc1ccc2oc3ccc(Cl)cc3c(=O)c2c1 | Non-toxic | Active | inactive | inactive | inactive | inactive | Non-toxic | Non-toxic | inactive | – | Non-toxic | inactive | Non-toxic | inactive | inactive | Non-toxic | Non-toxic | Non-toxic | inactive | Non-toxic | Activity (Mus musculus [29]): Non-toxic; Activity (Mus musculus [17]): Active; Activity (Mus musculus [18]): inactive; Activity (Rattus norvegicus [30]): inactive; Activity (Mus musculus [31]): Non-toxic; TD50 at 2 h [34]: 313 mg/kg; Activity (Rattus norvegicus [33]): inactive; ED50 (Mus musculus [35]): 79.7 mg/kg; Ratio TD50/ED50 (Mus musculus [36]): 3.93; ED50 (Mus musculus [37]): > 375 mg/kg; Ratio TD50/ED50 (Mus musculus [38]): <0.84
